Results from different studies.
Organism: Plasmodium falciparum
Observed: parasite growth

SMILES	assay	test system	conditions	endpoint	value
COc1ccnn1-c1ccccc1NCC(=O)Nc1ccc(Oc2ccc(C)cc2)cc1		3D7	72 h, blood stage	EC50	> 10 µM
CO[C@H]1C[C@H](O[C@@H]2/C(C)=C/C[C@@H]3C[C@@H](C[C@]4(CC[C@H](C)[C@@H](C5CCCCC5)O4)O3)OC(=O)[C@@H]3C=C(C)/C(=N/O)[C@H]4OC/C(=C\C=C\[C@@H]2C)[C@]43O)O[C@@H](C)[C@@H]1O		NF54	blood stage	IC50	0.698 µM
CCN(c1ccc(C)cc1)c1ccc(NC(=O)CN(C)c2ccccc2N2CCCC2=O)cn1		3D7	72 h, blood stage	EC50	0.004 µM
CCC1=C(CC)/C(=C/c2cc(-c3ccc(OC(F)(F)F)cc3)c(C)[nH]2)N=C1c1ccc[nH]1	SYBR Green	D6	72 h, blood stage	IC50	> 2.5 µM
N#Cc1ccc(Oc2ccc(NC(=O)CNc3ccccc3N3CCCC3=O)cc2)cc1		3D7	72 h, blood stage	EC50	1.4 µM
C[C@H]1Cc2c([nH]c3cc(Cl)c(F)cc23)[C@@]2(N1)C(=O)Nc1ccc(Cl)cc12		3D7	72 h, blood stage	EC50	0.0007 µM
CNCC[C@H](Oc1cccc2ccccc12)c1cccs1		NF54	blood stage	IC50	0.706 µM
COc1cc(/C=C/C(=O)C(=Cc2cccc(O)c2)C(=O)/C=C/c2ccc(O)c(OC)c2)ccc1O		3D7	blood stage	EC50	1.15 µM
COC1=CC(c2ccc[nH]2)=N/C1=C\c1[nH]c(-c2ccc(OC)cc2)cc1-c1ccc(OC)cc1	SYBR Green	D6	72 h, blood stage	IC50	0.0312 µM
COc1cc(/C=C/C(=O)C(=Cc2ccc([N+](=O)[O-])cc2)C(=O)/C=C/c2ccc(O)c(OC)c2)ccc1O		3D7	blood stage	EC50	2.77 µM
CC(C(=O)Nc1ccccc1Cl)n1ccc2ccc(-c3cnn(C)c3)cc21 (stereo not drawn)		3D7	72 h, blood stage	EC50	1.12 µM
CCC1=C(CC)/C(=C/c2cc(Cc3ccc(Cl)cc3)c(C)[nH]2)N=C1c1ccc[nH]1	SYBR Green	D6	72 h, blood stage	IC50	0.343 µM
CCN(CC)CCOc1ccc2c(c1)C(=O)c1cc(OCCN(CC)CC)ccc1-2		NF54	blood stage	IC50	0.647 µM
Cc1[nH]c(/C=C2\N=C(c3ccc[nH]3)C3=C2OCCO3)cc1Cc1ccc(Cl)cc1	SYBR Green	D6	72 h, blood stage	IC50	0.0143 µM
CC(=O)[C@@]1(O)[C@H](O)C[C@H]2[C@@H]3CCC4=CC(=O)CC[C@]4(C)[C@H]3CC[C@@]21C	SYBR Green	3D7	blood stage	IC50	0.142 µM
COc1cc(C=C(C(=O)/C=C/c2ccc(O)c(OC)c2)C(=O)/C=C/c2ccc(O)c(OC)c2)ccc1O		3D7	blood stage	EC50	1.79 µM
Cc1nnc(-c2ccc3ccn(CC(=O)Nc4ccccn4)c3c2)o1		3D7	72 h, blood stage	EC50	4.25 to 4.78 µM
COc1cc(/C=C/c2cc(/C=C/c3ccc(O)c(OC)c3)n(-c3ccc(Cl)cc3Cl)n2)ccc1O		3D7	blood stage	EC50	3.29 µM
Cc1ccc(N(C)c2ccc(NC(=O)CN(C)c3ccccc3N3CCCC3=O)cc2)nc1		3D7	72 h, blood stage	EC50	4 µM
CCC1=C(CC)/C(=C/c2[nH]c(Cc3ccc(OC(F)(F)F)cc3)cc2Cc2ccc(OC(F)(F)F)cc2)N=C1c1ccc[nH]1	SYBR Green	D6	72 h, blood stage	IC50	2.04 µM
Cc1ccc(N(C)c2ccc(NC(=O)CN(C)c3ccccc3N3CCCC3=O)cn2)cc1		3D7	72 h, blood stage	EC50	0.013 µM
N=C(CC(O)c1nc2ccccc2c2ccccc12)Nc1ccc(F)cc1 (stereo not drawn)	ELISA	DD2	72 h, drug-resistant strain, blood stage	IC50	0.0892 µM
Cc1ccc(N(C)c2ccc(NC(=O)CN(C)c3ccccc3N3CCCC3=O)c(F)c2)cc1		3D7	72 h, blood stage	EC50	0.003 µM
COC1=CC(c2ccc[nH]2)=N/C1=C\c1[nH]c(-c2ccccc2)cc1-c1ccccc1	SYBR Green	D6	72 h, blood stage	IC50	0.0166 µM
CCc1nnc(-c2ccc3ccn(CC(=O)Nc4cc(OC)c(OC)c(OC)c4)c3c2)o1		DD2	72 h, blood stage	EC50	0.194 µM
CC(C)N(c1ccc(NC(=O)CN(C)c2ccccc2N2CCCC2=O)cc1)c1ccc(Cl)c(F)c1		3D7	72 h, blood stage	EC50	0.039 µM
COC1=CC(c2ccc[nH]2)=N/C1=C\c1[nH]c(C(=O)O)cc1Cc1ccc(Cl)cc1	SYBR Green	D6	72 h, blood stage	IC50	> 2.5 µM
COc1cc(/C=C/c2cc(/C=C/c3ccc(O)c(OC)c3)n(-c3cccc([N+](=O)[O-])c3)n2)ccc1O		3D7	blood stage	EC50	0.82 µM
COC1=C(OC)/C(=C/c2cc(-c3ccc(OC(F)(F)F)cc3)c(C)[nH]2)N=C1c1ccc[nH]1	SYBR Green	D6	72 h, blood stage	IC50	0.521 µM
O=C(CNc1ccccc1N1CCCC1=O)Nc1ccc(Oc2ccccc2)cc1		3D7	72 h, blood stage	EC50	> 10 µM
